Experimental data taken from article PMC9060905 (RSC Advances, 2019).
Where two headings read alike, the source gives them in different places. Ends that are not written are not given here.

Experiments:
[1] = test system: ACE; conditions: cited from earlier work
[2] = target: T1, ACE (from rabbit lung) (Oryctolagus cuniculus, UniProt P12822); assay: ACE-inhibitory activity; type: biochemical
T1 sequence (P12822 34-1310): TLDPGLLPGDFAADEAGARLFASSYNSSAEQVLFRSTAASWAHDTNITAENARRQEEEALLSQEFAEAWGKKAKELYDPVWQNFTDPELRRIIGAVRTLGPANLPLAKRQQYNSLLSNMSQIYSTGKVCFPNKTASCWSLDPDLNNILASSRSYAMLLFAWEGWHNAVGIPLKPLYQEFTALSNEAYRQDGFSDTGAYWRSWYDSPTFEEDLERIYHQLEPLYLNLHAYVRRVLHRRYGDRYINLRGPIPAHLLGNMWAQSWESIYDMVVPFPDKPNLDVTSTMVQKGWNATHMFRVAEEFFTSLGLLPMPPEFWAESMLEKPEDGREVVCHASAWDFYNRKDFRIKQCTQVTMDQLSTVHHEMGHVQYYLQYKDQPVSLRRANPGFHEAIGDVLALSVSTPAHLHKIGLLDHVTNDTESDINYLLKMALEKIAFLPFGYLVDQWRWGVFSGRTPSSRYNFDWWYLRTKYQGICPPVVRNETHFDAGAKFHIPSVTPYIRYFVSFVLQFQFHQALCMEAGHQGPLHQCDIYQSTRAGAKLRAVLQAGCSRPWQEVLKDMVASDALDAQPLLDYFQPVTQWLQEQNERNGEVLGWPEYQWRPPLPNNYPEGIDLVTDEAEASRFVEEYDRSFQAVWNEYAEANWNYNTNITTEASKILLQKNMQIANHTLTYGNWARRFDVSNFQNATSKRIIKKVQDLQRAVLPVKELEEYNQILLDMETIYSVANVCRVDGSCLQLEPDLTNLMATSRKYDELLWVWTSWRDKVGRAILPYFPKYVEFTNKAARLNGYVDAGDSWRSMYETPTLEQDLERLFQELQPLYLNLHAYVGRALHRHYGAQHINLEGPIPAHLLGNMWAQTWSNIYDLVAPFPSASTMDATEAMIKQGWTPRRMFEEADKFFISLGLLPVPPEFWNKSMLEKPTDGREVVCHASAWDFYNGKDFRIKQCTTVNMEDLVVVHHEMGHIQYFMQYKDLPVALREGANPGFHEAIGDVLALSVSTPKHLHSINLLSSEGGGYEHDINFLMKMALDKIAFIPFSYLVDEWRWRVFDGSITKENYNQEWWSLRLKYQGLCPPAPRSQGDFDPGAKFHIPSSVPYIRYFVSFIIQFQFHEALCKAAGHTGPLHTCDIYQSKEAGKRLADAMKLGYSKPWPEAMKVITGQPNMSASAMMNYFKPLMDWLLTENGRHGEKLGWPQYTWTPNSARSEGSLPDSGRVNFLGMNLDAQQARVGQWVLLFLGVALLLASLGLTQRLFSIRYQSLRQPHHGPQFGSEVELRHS
Procedure, shortened: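 Rabbit-lung ACE with HHL substrate. Hippuric acid is extracted into ethyl acetate (vortex 5 s, 14100g for 5 min). The upper organic phase is dried in a vacuum oven at 80 °C for 1 h, redissolved in distilled water, and read at 228 nm. Experiments repeated at least three times; mean values used.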

[3] = cited from earlier work
[4] = test system: ET-1 in vascular endothelial cells; conditions: cited from earlier work

Substance	ACE inhibition pattern [1]	Effect on ET-1 expression in vascular endothelial cells [4]	also measured
EVSQGRP	mixed-mode inhibition patterns	–	–
KAQYPYV [KAQYPYV, Lys-Ala-Gln-Tyr-Pro-Tyr-Val]	–	–	IC50 [2]: 37.1 µM
Leu-Ala-Arg-Leu	–	–	Fe2+ chelating ability ([3]; at 0.1 mg mL^-1, tilapia gelatin peptide): 46.53%
SAAVGSP	mixed-mode inhibition patterns	–	–
Val-Ile-Glu-Pro-Arg	–	inhibiting the expression of ET-1	–
Val-Phe-Tyr	–	inhibiting the expression of ET-1	–
Val-Val-Leu-Tyr-Lys [VVLYK]	mixed-mode inhibition patterns	inhibiting the expression of ET-1	–
YYIVS	–	–	Fe2+ chelating ability ([3]; at 3 mg mL^-1, sweet potato protein peptide): 59.74%
